# High-throughput results deposited in PubChem BioAssay by The Scripps Research Institute Molecular Screening Center.
# CHRM4 agonist – CHRM4 agonism in calcium assay; P08173; CHO-K1 hM4/Gqi5, Fluo-8 calcium fluorescence; vehicle 0%, full acetylcholine response 100%; activation, % at 3 µM; 360,000 tested, 0.14% active; AID 624127;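 active means activation above the run mean over all test wells plus 3 SD, cut at about 32% in these data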;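 further: peak over basal fluorescence ratio per well then scaled between controls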
# Target sequence (P08173 whole entry, looked up): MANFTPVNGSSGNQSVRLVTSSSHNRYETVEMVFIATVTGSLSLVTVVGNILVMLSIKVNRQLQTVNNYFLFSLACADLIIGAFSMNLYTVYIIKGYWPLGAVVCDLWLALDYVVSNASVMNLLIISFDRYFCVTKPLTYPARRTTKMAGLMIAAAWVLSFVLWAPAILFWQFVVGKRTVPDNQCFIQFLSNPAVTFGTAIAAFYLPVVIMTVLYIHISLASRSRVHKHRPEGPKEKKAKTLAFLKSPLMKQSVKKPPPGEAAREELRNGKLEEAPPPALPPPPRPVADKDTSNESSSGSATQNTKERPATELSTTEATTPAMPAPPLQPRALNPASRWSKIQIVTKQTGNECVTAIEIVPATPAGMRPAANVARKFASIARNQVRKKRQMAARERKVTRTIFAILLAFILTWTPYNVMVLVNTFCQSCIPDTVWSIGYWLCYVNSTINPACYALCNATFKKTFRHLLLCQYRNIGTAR
# M4 antag – blocks acetylcholine activation of human M4 receptor | P08173 | CHO-hM4 cells, ACh EC80, Fluo-8 calcium fluorescence | inhibition, % at 3 µM | 360,000 tested, 0.73% active;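 active means inhibition above its plate's cutoff, the mean inhibition of sample wells plus 3 SD, cut at about 27% in these data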
# M5 antag – blocks acetylcholine activation of human M5 receptor. 360,000 tested, 0.59% active. CHO-hM5 cells, Fluo-8 calcium fluorescence, ACh EC80. inhibition, % at 3 µM. P08912;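 active means inhibition above a per-plate cutoff, the mean of that plate's test compounds plus 3 SD, cut at about 27% in these data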
# CHRM4 PAM – CHRM4 positive allosteric modulation. AID 624126. 360,000 tested, 0.4% active. activation, % at 3 µM. CHO-K1 hM4/Gqi5, Fluo-8 calcium fluorescence, ACh EC20; 0% = ACh EC20, 100% = maximal ACh;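 active means activation above its plate's cutoff, the mean activation of sample wells plus 3 SD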
# CHRM5 PAM – CHRM5 positive allosteric modulation. P08912. CHO-K1 hM5, Fluo-8 calcium, ACh EC20 PAM; 0% = ACh EC20, 100% = ACh EC100. activation, % at 3 µM. 360,000 tested, 0.3% active;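 active means activation above the run cutoff, the mean activation of all test compounds plus 3 SD, cut at about 18% in these data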
#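 Assay system – human M5 receptor in CHO-K1 cells · Read-out – % activation, ACh-normalized · Technique – Fluo-8 calcium fluorescence · Dosing – single-point, 3 µM nominal · Incubation – Fluo-8 loading 80 min at 37 °C plus 30 min room temperature · Repeats – singlicate, one well per test compound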
# CHRM5 agonist – CHRM5 agonism in calcium assay; P08912; CHO-K1 hM5 cells, Fluo-8 calcium fluorescence; 0% DMSO wells, 100% maximal acetylcholine response; activation, % at 3 µM; 360,000 tested, 0.19% active; AID 624037;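 active means activation above the run's mean over test compounds plus 3 SD, cut at about 23% in these data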;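 further: signal is peak over basal fluorescence ratio across the kinetic read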
# Hits are given with their value; - = inactive; ! = not confirmed by another sample. Rows were chosen to be rich in hits. Some 1.8% of all compounds tested hit in one or more screens of this group.
SMILES,CHRM4 agonist,M4 antag,M5 antag,CHRM4 PAM,CHRM5 PAM,CHRM5 agonist
O=C(COc1ccccc1)Nc1nc2cc3c(cc2s1)OCO3,-,-,26.9,-,-,-
N#C/C(=C\c1ccc(N2CCOCC2)o1)C(=O)Nc1ccc(O)cc1,-,-,-,-,-,24
Cc1cc(C)c2c(N)c(C(=O)NCc3ccco3)sc2n1,-,-,-,50,-,-
CNC(=O)CSc1nnc(-c2ccco2)n1-c1ccc(C)cc1,-,-,-,-,-,-
CC(C)OP(=O)(OC(C)C)C(Nc1ccc(C(=O)O)cc1)c1ccccc1 (stereo not drawn),-,38,-,32,-,-
CC1CCCN(C(C(=O)NC2CCCCC2)c2cc3c(cc2[N+](=O)[O-])OCO3)C1 (stereo not drawn),-,-,-,25.3,-,-
COc1ccc2c(c1)[nH]c1c(N3CCN(Cc4ccc5c(c4)OCO5)CC3)ncnc12,-,-,31.5,-,-,-
CCCCCCCCCCCCCCCC[n+]1cccc(C(=O)N(CC)CC)c1,-,41.3,43.4!,-,-,-
Nc1ccc(-c2c3ccc(=O)cc-3oc3cc(O)ccc23)cc1C(=O)O,548.1,62.8,30.1,-,-,203.2
O=C1NC(=O)C2(N1)c1ccccc1-c1ccccc12,-,-,-,-,-,-
CC(=O)c1cccc(-c2ccnc3c2CC(C(=O)Nc2cccc(Oc4ccccc4)c2)O3)c1 (stereo not drawn),-,-,-,-,-,-
C(=N\n1cnnc1)/c1ccc(OCc2ccccc2)cc1,-,-,-,-,-,-
Nc1nnc(SCC(=O)NC2CCCCCC2)s1,-,-,-,24,-,-
COC(=O)C1=C(C)NC(C)=C(C(=O)OC)C1c1ccc(NC(C)=O)cc1,-,-,-,-,-,43.9
CCN(CC)CCCN(C(=O)c1ccc(Br)cc1)c1nc(-c2ccc(OC)cc2)cs1,-,-,-,46,-,-
COc1ccc(NC(=O)COC(=O)c2cccn2C)cc1S(=O)(=O)N1CCCCC1,-,-,-,-,-,-
Cc1cccc(N2CCN(CC(=O)Nc3ccc(S(=O)(=O)N4CCOCC4)cc3)CC2)c1C,-,-,34,-,-,-
CC1OC(C(C)(C)C)Cc2[nH][nH]c(=O)c21 (stereo not drawn),-,-,-,-,-,-
CCCSc1nc(C)c(CC(=O)O)c(=O)[nH]1,-,-,-,28,-,-
CC(C)C(=O)Nc1cc(=O)[nH]c2ncnn12,-,-,-,18.5,-,-
CC1NC(=O)c2cc3ccccc3cc2-n2c1nc1ccc(F)cc1c2=O (stereo not drawn),-,-,-,-,-,-
CC(C)CN(C(=O)CN(C)S(=O)(=O)c1ccc(Cl)cc1)C1CCS(=O)(=O)C1 (stereo not drawn),-,-,-,-,-,-
O=C(Cc1ccccc1)NCCc1ccc(Cl)cc1Cl,-,-,-,-,-,-
N#C/C(=C\c1ccco1)C(=O)NCc1ccccc1,-,-,-,-,-,-
CCCCCCN1C2=NCCN2c2ccccc21,-,29,-,-,-,-
SMILES,CHRM4 agonist,M4 antag,M5 antag,CHRM4 PAM,CHRM5 PAM,CHRM5 agonist
C#CCOc1ccc(C2C3=C(COC3=O)Nc3cc4c(cc32)OCO4)cc1OC (stereo not drawn),-,-,-,22.0,-,-
COc1ccc(C)cc1S(=O)(=O)N1CCN(C(=O)c2ncoc2-c2cccc(C)c2)CC1,-,-,28,-,-,-
COc1ccc(NC(=O)CSc2nc(O)cc(=O)n2-c2ccccc2)cc1,-,-,-,-,-,-
CCCNC(=O)c1cc(C2CCCN(C(=O)c3cc(F)ccc3C)C2)on1 (stereo not drawn),-,-,-,-,-,-
Cc1ccc(NCC2(N=Cc3ccccc3)OC(CO)C(O)C2O)cc1 (stereo not drawn),-,-,-,-,-,-
Cc1nc2ccc(NS(=O)(=O)c3ccc(F)c(F)c3)cc2s1,-,-,-,-,-,-
O=C(N/N=C/c1ccccc1C(=O)O)c1cccc(S(=O)(=O)N2CCCCC2)c1,-,-,-,-,-,-
CCOC(=O)c1ccccc1Cc1nc2ccccc2c(=O)[nH]1,-,-,44,-,-,-
CCOc1ccc(N(C)C(=O)CCc2nnc3ccc(N4CCC5(CC4)OCCO5)nn23)cc1,-,-,-,-,-,-
COc1cc(C2Nc3cc(Cl)c(S(N)(=O)=O)cc3S(=O)(=O)N2)cc(OC)c1OC (stereo not drawn),-,-,-,24,-,-
Nc1nc(N2CCCCC2)nc2ccccc12,-,-,-,-,-,-
CCCCCCCCCC[n+]1cccc2c3ccccc3ccc21,-,57.8,45.5,-,-,-
Cc1ccc(N2C(=O)CS(=O)C(c3ccccc3)C2=O)cc1C (stereo not drawn),-,-,28.3,-,-,-
CSCCC(NC(=O)c1ccccc1)C(=O)N1CCN(C(C)=O)CC1 (stereo not drawn),-,-,-,-,-,-
CC(C)Nc1ccc(Nc2ccnc3cc4ccccc4cc23)cc1,-,-,-,-,-,-
CCC(=O)N1CCC1(C)C(=O)Nc1ncc(C)s1 (stereo not drawn),-,-,-,19.3,-,-
Cc1ccsc1CNC(=O)C1(C)CCN1C(=O)C(C)C (stereo not drawn),-,-,-,-,-,-
Cc1coc2c(C)c3oc(=O)c(CCC(=O)N[C@@H](C)C(=O)N[C@@H](Cc4ccccc4)C(=O)O)c(C)c3cc12,-,-,-,-,-,-
O=C(Nc1ccccc1)Nc1ccc(Cl)c([N+](=O)[O-])c1,-,-,28,-,-,-
O=C(c1ccccc1)N1CCN(C(=S)NCc2ccc3c(c2)OCO3)CC1,-,-,-,-,-,-
CCCC(=O)N1CCC1(C)C(=O)NS(=O)(=O)c1cccc(C)c1 (stereo not drawn),-,-,-,-,-,-
COC(=O)c1cccc(NC(=S)NCc2ccc(Cl)cc2)c1,-,-,-,-,-,-
COC(=O)c1c(C(=O)OC)c2c(-c3ccccc3)cc3cccc1n32,-,-,32,-,-,-
Cc1c(C)c2cc(Cl)c(O)c(CN3CCCC(C)C3)c2oc1=O (stereo not drawn),-,28,-,-,-,-
O=C(NCC(c1cccs1)N1CCOCC1)c1ccccc1NS(=O)(=O)c1cccc([N+](=O)[O-])c1 (stereo not drawn),-,-,-,-,-,-
SMILES,CHRM4 agonist,M4 antag,M5 antag,CHRM4 PAM,CHRM5 PAM,CHRM5 agonist
O=[N+]([O-])c1ccc(NC(=S)NCCc2ccccc2)cc1,-,-,27,-,-,-
CCCNC(=O)c1nnsc1S(=O)c1ccc(Cl)cc1 (stereo not drawn),-,43,-,-,-,-
Cc1cc(C)cc(NS(=O)(=O)c2cc(Br)cnc2N)c1,-,-,-,-,-,-
CCOC(=O)C1(C)CCN1C(=O)c1cccc2ccccc12 (stereo not drawn),-,-,-,-,-,-
CNc1nc(NCCOc2ccccc2Cl)c2sccc2n1,-,-,-,-,-,-
COc1ccc2c(c1)OC[C@H]1[C@H]2N2C(=O)c3cc(OC)ccc3NC(=O)[C@@]2(C)[C@H]1c1ccccc1,-,26.5,-,-,-,-
CCN(CC)CCCN(C(=O)c1cccc(C)c1)c1nc(-c2ccc(OC)cc2)cs1,-,35,-,65,-,-
